In ChEMBL document CHEMBL1131139, “Synthesis and antibacterial activity of ketolides (6-O-methyl-3-oxoerythromycin derivatives): a new class of antibacterials highly potent against macrolide-resistant and -susceptible respiratory pathogens” (1998):
Converted amounts (≈) assume the structure as drawn.

What was measured:
Assay type in all cases: functional
Haemophilus influenzae [1] = experiment: In vitro inhibitory activity against Haemophilus influenzae (351HT3)
Procedure, shortened: (§1)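 Two-fold agar dilution on Mueller-Hinton agar (pH 7.4). Inoculum from overnight plate cultures suspended in Mueller-Hinton broth, adjusted to 10^9 CFU/mL, diluted 1:200 and spotted by multipoint inoculator at about 10^4 CFU/spot. Plates incubated 37 °C for 20 h. MIC taken as lowest concentration with no visible growth.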

Escherichia coli = experiment: In vitro inhibitory activity against Escherichia coli (250 UC5); procedure, shortened: as §1
Streptococcus pneumoniae [2] = experiment: In vitro inhibitory activity against Streptococcus pneumoniae (EryRc 030SJ1); procedure, shortened: as §1
[3] = system: Staphylococcus epidermidis; experiment: In vitro inhibitory activity against Staphylococcus epidermidis (EryRi 012GO11i); procedure, shortened: as §1
Staphylococcus aureus [4] = experiment: In vitro inhibitory activity against Staphylococcus aureus (EryRi 011GO25i); procedure, shortened: as §1
Staphylococcus aureus [5] = experiment: In vitro inhibitory activity against Staphylococcus aureus (EryRc 011CB20); procedure, shortened: as §1
Streptococcus pneumoniae [6] = experiment: In vitro inhibitory activity against Streptococcus pneumoniae (032UC1); procedure, shortened: as §1
Staphylococcus aureus [7] = experiment: In vitro inhibitory activity against Staphylococcus aureus (011UC4); procedure, shortened: as §1
Haemophilus influenzae [8] = experiment: In vitro inhibitory activity against Haemophilus influenzae (351CB12); procedure, shortened: as §1
Streptococcus pyogenes = experiment: In vitro inhibitory activity against Streptococcus pyogenes (02A1UC1); procedure, shortened: as §1
Streptococcus pneumoniae [9] = experiment: In vitro inhibitory activity against Streptococcus pneumoniae (EryRi 030SJ5i); procedure, shortened: as §1

| MIC (Haemophilus influenzae [1]) | MIC (Escherichia coli) | MIC (Streptococcus pneumoniae [2]) | MIC [3] | MIC (Staphylococcus aureus [4]) | MIC (Staphylococcus aureus [5]) | MIC (Streptococcus pneumoniae [6]) | MIC (Staphylococcus aureus [7]) | MIC (Haemophilus influenzae [8]) | MIC (Streptococcus pyogenes) | MIC (Streptococcus pneumoniae [9]) | Compound |
| --- | --- | --- | --- | --- | --- | --- | --- | --- | --- | --- | --- |
| 40 µg/mL (≈ 56 µM) | 40 µg/mL (≈ 56 µM) | 20 µg/mL (≈ 28 µM) | 0.6 µg/mL (≈ 0.84 µM) | 2.5 µg/mL (≈ 3.5 µM) | 40 µg/mL (≈ 56 µM) | 10 µg/mL (≈ 14 µM) | 0.6 µg/mL (≈ 0.84 µM) | 20 µg/mL (≈ 28 µM) | 0.15 µg/mL (≈ 0.21 µM) | 40 µg/mL (≈ 56 µM) | CC[C@H]1OC(=O)[C@H](C)C(=O)[C@H](C)[C@@H](O[C@@H]2O[C@H](C)C[C@H](N(C)C)[C@H]2O)[C@](C)(OC)C[C@@H](C)/C(=N\OCCN2CCCCC2)[C@H](C)[C@@H](O)[C@]1(C)O |
| 1.2 µg/mL (≈ 1.61 µM) | 40 µg/mL (≈ 53.6 µM) | 5 µg/mL (≈ 6.69 µM) | 0.15 µg/mL (≈ 0.201 µM) | 0.08 µg/mL (≈ 0.107 µM) | 40 µg/mL (≈ 53.6 µM) | 0.02 µg/mL (≈ 0.0268 µM) | 0.04 µg/mL (≈ 0.0536 µM) | 0.6 µg/mL (≈ 0.803 µM) | 0.02 µg/mL (≈ 0.0268 µM) | 0.3 µg/mL (≈ 0.402 µM) | CC[C@H]1OC(=O)[C@H](C)C(=O)[C@H](C)[C@@H](O[C@@H]2O[C@H](C)C[C@H](N(C)C)[C@H]2O)[C@](C)(OC)C[C@@H](C)C(=O)[C@H](C)[C@H]2N(CCOCc3ccccc3)C(=O)O[C@]12C |
| 40 µg/mL (≈ 59.1 µM) | 40 µg/mL (≈ 59.1 µM) | 40 µg/mL (≈ 59.1 µM) | 40 µg/mL (≈ 59.1 µM) | 40 µg/mL (≈ 59.1 µM) | 40 µg/mL (≈ 59.1 µM) | 40 µg/mL (≈ 59.1 µM) | 40 µg/mL (≈ 59.1 µM) | 40 µg/mL (≈ 59.1 µM) | 40 µg/mL (≈ 59.1 µM) | 40 µg/mL (≈ 59.1 µM) | CC[C@H]1OC(=O)[C@H](C)[C@@]2(O)O[C@@](C)(C[C@@H](C)/C(=N\OCOCCOC)[C@H](C)[C@@H](O)[C@]1(C)O)[C@H](O[C@@H]1O[C@H](C)C[C@H](N(C)C)[C@H]1O)[C@H]2C |

More lines, now with the values behind:

| Compound | MIC (Haemophilus influenzae [1]) | MIC (Escherichia coli) | MIC (Streptococcus pneumoniae [2]) | MIC [3] | MIC (Staphylococcus aureus [4]) | MIC (Staphylococcus aureus [5]) | MIC (Streptococcus pneumoniae [6]) | MIC (Staphylococcus aureus [7]) | MIC (Haemophilus influenzae [8]) | MIC (Streptococcus pyogenes) | MIC (Streptococcus pneumoniae [9]) |
| --- | --- | --- | --- | --- | --- | --- | --- | --- | --- | --- | --- |
| CC[C@H]1OC(=O)[C@H](C)C(=O)[C@H](C)[C@@H](O[C@@H]2O[C@H](C)C[C@H](N(C)C)[C@H]2O)[C@](C)(OC)C[C@@H](C)/C(=N\OC2CCCN(CCCC3CCCCC3)C2)[C@H](C)[C@@H](O)[C@]1(C)O (some centres undefined) | 5 µg/mL (≈ 6.17 µM) | 40 µg/mL (≈ 49.4 µM) | 0.6 µg/mL (≈ 0.741 µM) | 5 µg/mL (≈ 6.17 µM) | 2.5 µg/mL (≈ 3.09 µM) | 40 µg/mL (≈ 49.4 µM) | 0.02 µg/mL (≈ 0.0247 µM) | 0.15 µg/mL (≈ 0.185 µM) | 1.2 µg/mL (≈ 1.48 µM) | 0.04 µg/mL (≈ 0.0494 µM) | 0.15 µg/mL (≈ 0.185 µM) |
| CC[C@H]1OC(=O)[C@H](C)C(=O)[C@H](C)[C@@H](O[C@@H]2O[C@H](C)C[C@H](N(C)C)[C@H]2O)[C@](C)(OC)C[C@@H](C)/C(=N\OCc2c(C)cc(C)cc2C)[C@H](C)[C@@H](O)[C@]1(C)O | 40 µg/mL (≈ 54.4 µM) | 40 µg/mL (≈ 54.4 µM) | 5 µg/mL (≈ 6.8 µM) | 0.6 µg/mL (≈ 0.816 µM) | 0.6 µg/mL (≈ 0.816 µM) | 10 µg/mL (≈ 13.6 µM) | 0.04 µg/mL (≈ 0.0544 µM) | 0.3 µg/mL (≈ 0.408 µM) | 40 µg/mL (≈ 54.4 µM) | 0.3 µg/mL (≈ 0.408 µM) | 5 µg/mL (≈ 6.8 µM) |
| CC[C@H]1OC(=O)[C@H](C)C(=O)[C@H](C)[C@@H](O[C@@H]2O[C@H](C)C[C@H](N(C)C)[C@H]2O)[C@](C)(OC)C[C@@H](C)/C(=N\OCc2ccccc2)[C@H](C)[C@@H](O)[C@]1(C)O | 40 µg/mL (≈ 57.7 µM) | 40 µg/mL (≈ 57.7 µM) | 40 µg/mL (≈ 57.7 µM) | 40 µg/mL (≈ 57.7 µM) | 40 µg/mL (≈ 57.7 µM) | 40 µg/mL (≈ 57.7 µM) | 0.3 µg/mL (≈ 0.433 µM) | 2.5 µg/mL (≈ 3.61 µM) | 40 µg/mL (≈ 57.7 µM) | 0.6 µg/mL (≈ 0.866 µM) | 40 µg/mL (≈ 57.7 µM) |
| C#CCNCCO/N=C1\[C@H](C)C[C@@](C)(OC)[C@H](O[C@@H]2O[C@H](C)C[C@H](N(C)C)[C@H]2O)[C@@H](C)C(=O)[C@@H](C)C(=O)O[C@H](CC)[C@@](C)(O)[C@H](O)[C@H]1C | 20 µg/mL (≈ 29.2 µM) | 40 µg/mL (≈ 58.5 µM) | 5 µg/mL (≈ 7.31 µM) | 0.3 µg/mL (≈ 0.439 µM) | 5 µg/mL (≈ 7.31 µM) | 40 µg/mL (≈ 58.5 µM) | 2.5 µg/mL (≈ 3.66 µM) | 0.3 µg/mL (≈ 0.439 µM) | 10 µg/mL (≈ 14.6 µM) | 0.08 µg/mL (≈ 0.117 µM) | 40 µg/mL (≈ 58.5 µM) |
| CC[C@H]1OC(=O)[C@H](C)C(=O)[C@H](C)[C@@H](O[C@@H]2O[C@H](C)C[C@H](N(C)C)[C@H]2O)[C@](C)(OC)C[C@@H](C)C(=O)[C@H](C)[C@H]2N(NCCCc3ccccc3)C(=O)O[C@]12C | 1.2 µg/mL (≈ 1.61 µM) | 40 µg/mL (≈ 53.6 µM) | 5 µg/mL (≈ 6.7 µM) | 0.15 µg/mL (≈ 0.201 µM) | 0.15 µg/mL (≈ 0.201 µM) | 40 µg/mL (≈ 53.6 µM) | 0.02 µg/mL (≈ 0.0268 µM) | 0.08 µg/mL (≈ 0.107 µM) | 1.2 µg/mL (≈ 1.61 µM) | 0.02 µg/mL (≈ 0.0268 µM) | 0.15 µg/mL (≈ 0.201 µM) |
| CC[C@H]1OC(=O)[C@H](C)C(=O)[C@H](C)[C@@H](O[C@@H]2O[C@H](C)C[C@H](N(C)C)[C@H]2O)[C@](C)(OC)C[C@@H](C)C(=O)[C@H](C)[C@H]2N(NCCCc3cccc(Cl)c3)C(=O)O[C@]12C | 1.2 µg/mL (≈ 1.54 µM) | 40 µg/mL (≈ 51.3 µM) | 2.5 µg/mL (≈ 3.2 µM) | 0.04 µg/mL (≈ 0.0513 µM) | 0.08 µg/mL (≈ 0.103 µM) | 40 µg/mL (≈ 51.3 µM) | 0.02 µg/mL (≈ 0.0256 µM) | 0.04 µg/mL (≈ 0.0513 µM) | 2.5 µg/mL (≈ 3.2 µM) | 0.02 µg/mL (≈ 0.0256 µM) | 0.08 µg/mL (≈ 0.103 µM) |
